Measured values from different studies.
CHEK2: Serine/threonine-protein kinase Chk2 (CHEK2, Homo sapiens, UniProt O96017)
CHEK2 I157T: Serine/threonine-protein kinase Chk2 (CHEK2, Homo sapiens, UniProt O96017, I157T)

Oc1cccc(-c2nc(N3CCOCC3)c3oc4ncccc4c3n2)c1 — remaining signal (CHEK2; cell-free assay; 0.5 µM): 90.4%
Cn1c2c(Cl)c(Cl)ccc2c2cc[nH]c(=O)c21 — ΔTm (CHEK2; thermal stability, DSF; 10 µM): 0.2 °C
CC(=O)C1=C(C)N(c2cccc(C(F)(F)F)c2)C(=O)N[C@@H]1c1ccc(C#N)nc1 — remaining binding (CHEK2; cell-free assay, competition with immobilised ligand; 1 µM): 85.6%
Cc1cnc(NC2CCOCC2)nc1-n1cnc(C(=O)NC(CN)c2cc(F)cc(Cl)c2)c1 (centres unmarked) — remaining activity (CHEK2 I157T; enzyme activity, inhibitor, radiometric; 1 µM): 82%
CCN(CC)CCNC(=O)c1c(C)[nH]c(/C=C2\C(=O)Nc3ccc(F)cc32)c1C — remaining signal (CHEK2; cell-free assay; 0.5 µM): 7.13%
CCCOc1ccc([C@H]2[C@H](C(=O)O)[C@@H](c3ccc4c(c3)OCO4)CN2CC(=O)Nc2c(CC)cccc2CC)cc1 — remaining binding (CHEK2; cell-free assay, competition with immobilised ligand; 1 µM): 88%
Cc1ccc(Nc2nccc(N(C)c3ccc4c(C)n(C)nc4c3)n2)cc1S(N)(=O)=O — inhibition (CHEK2; enzyme activity, inhibitor; 0.3 µM): -13%
CN(C)C1CCN(CC#Cc2nn(C3CCCC3)c3nc(NCc4ccccc4)ncc23)C1 (centres unmarked) — inhibition (CHEK2; enzyme activity, inhibitor, FRET; 1 µM): 7%
C#Cc1cccc(Nc2ncnc3cc(OCCOC)c(OCCOC)cc23)c1 — remaining signal (CHEK2; cell-free assay; 0.5 µM): 100%
N#CC1c2c([nH]c3c(Cl)c(Cl)ccc23)C(=O)NC12CCCCC2 (racemic) — ΔTm (CHEK2; thermal stability, DSF; 10 µM): 0.1 °C
O=C1Nc2ccc(Cl)cc2C1=Cc1cc(Cl)c(O)c(Cl)c1 — remaining signal (CHEK2; cell-free assay; 0.5 µM): 70.2%
CCN1CCC2(CC1)NC(=O)c1c(c3ccc(Cl)c(Cl)c3n1C)C2C#N (racemic) — ΔTm (CHEK2; thermal stability, DSF; 10 µM): -0.2 °C
CCCOc1ccc(OC)c(F)c1C(=O)c1ccc(C(=O)N[C@@H]2CNC[C@H]2NC(=O)c2ccc3[nH]ncc3c2)cc1 — remaining activity (CHEK2 I157T; enzyme activity, inhibitor; 10 µM): 16%
Cn1c2c(Cl)c(Cl)ccc2c2cn[nH]c(=O)c21 — ΔTm (CHEK2; thermal stability, DSF; 10 µM): -0.4 °C
Cc1noc([C@H]2C[C@@H](c3ccc(C(F)(F)F)cc3)CN(C(=O)N3CCS(=O)(=O)C3)C2)n1 — remaining binding (CHEK2; cell-free assay, competition with immobilised ligand; 1 µM): 100%
CNC(=O)c1cc(Oc2ccc(NC(=O)Nc3ccc(Cl)c(C(F)(F)F)c3)cc2)ccn1 — inhibition (CHEK2 I157T; enzyme activity, inhibitor; 0.3 µM): -9%
O=C1CCc2cc(Nc3cc(OC4CCOCC4)c([N+](=O)[O-])cc3Cl)ccc2N1 — remaining binding (CHEK2; cell-free assay, competition with immobilised ligand; 1 µM): 69%
COc1cc(Nc2c(C#N)cnc3cc(OCCCN4CCN(C)CC4)c(OC)cc23)c(Cl)cc1Cl — remaining signal (CHEK2; cell-free assay; 0.5 µM): 21.7%
O=C(Nc1cccnn1)N1CC(C/C=C/c2cncc(Oc3ccc(C(F)(F)F)cn3)n2)C1 — remaining binding (CHEK2; cell-free assay, competition with immobilised ligand; 1 µM): 100%
Cn1c2c(c3ccc(Cl)c(Cl)c31)C(C#N)C1(CCNCC1)NC2=O (racemic) — ΔTm (CHEK2; thermal stability, DSF; 10 µM): 0.2 °C
CN([C@@H]1CCc2c(CC(=O)O)c3ccccc3n2C1)S(=O)(=O)c1ccc(F)cc1 — remaining binding (CHEK2; cell-free assay, competition with immobilised ligand; 1 µM): 100%
Cc1cc(NC(=O)c2cccc3cc(-c4cccc5[nH]nc(N)c45)ccc23)ccc1F — activity vs control (CHEK2; enzyme activity, inhibitor; 0.1 µM): 102%
Cn1c2c(c3ccc(Cl)c(Cl)c31)C(C#N)C1(CCCC1)NC2=O (centres unmarked) — ΔTm (CHEK2; thermal stability, DSF; 10 µM): 0 °C
CN([C@@H]1CCc2c(CC(=O)O)c3cc(S(C)(=O)=O)ccc3n2C1)S(=O)(=O)c1ccc(F)cc1 — remaining binding (CHEK2; cell-free assay, competition with immobilised ligand; 1 µM): 100%
Cn1c2c(c3ccc(Cl)c(Cl)c31)C(C#N)C(C)(C)NC2=O (centres unmarked) — ΔTm (CHEK2; thermal stability, DSF; 10 µM): 0.2 °C
CCCCN(CCCC)C(=O)CN1C[C@H](c2cc(OC)c3c(c2)OCO3)[C@@H](C(=O)O)[C@@H]1CC(C)(C)CCC — remaining binding (CHEK2; cell-free assay, competition with immobilised ligand; 1 µM): 100%
